Assays:
[1] = Binding affinity to recombinant bacteria NDM-1 (I31 to K268 residues)expressed in Escherichia coli BL21 (DE3) cells by SPR assay
How it was run: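 Tag-free NDM-1 at 50 µg/ml in pH 5.0 sodium acetate, amine-coupled to a CM7 chip (>8,000 RU). Biacore T200, 25 °C, 30 µL/min. Running buffer 10 mM Hepes pH 7.5, 150 mM NaCl, 100 µM ZnCl2, 2% DMSO (EDTA-2Na run without DMSO). Eight two-fold dilutions per compound. KD from a steady-state 1:1 fit, at least three runs.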

[2] = tested on: Klebsiella pneumoniae; assay: Synergistic antibacterial activity against Klebsiella pneumoniae ATCC BAA-2470 cells expressing NDM-1 incubated for 20 to 24 hrs presence of meropenem by broth dilution method (Rvb >64 ug/ml); type: functional
How it was run: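 Broth microdilution in Mueller-Hinton broth, final inoculum about 5 × 10^5 CFU/mL. Test compound fixed at 100 µg/mL final (from 20 mg/mL DMSO stock). Meropenem in two-fold dilutions, 64 to 0.0625 µg/mL final. Plates held 20–24 h at 37 °C. MIC is the lowest meropenem concentration with no visible growth.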

[3] = Inhibition of bacteria NMD-1
[4] = Inhibition of recombinant bacteria NDM-1 (I31 to K268 residues) expressed in Escherichia coli BL21 (DE3) cells incubated for 20 mins using meropenem as substrate
How it was run: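 NDM-1 (12 nM) preincubated with inhibitor for 20 min at room temperature, then meropenem (100 µM) added. Final buffer 50 mM hepes pH 7.24 with 2% DMSO. Absorbance read at 300 nm at 30 °C. Duplicate wells, three repeats. IC50 taken from percent loss of activity against inhibitor concentration; L-captopril as positive control.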

[5] = Binding affinity to recombinant bacteria 15N labeled His-6-tagged NDM-1 (36 to 270 residues) expressed in Escherichia coli BL21 (DE3) cells by NMR analysis
How it was run: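 15N-labelled NDM-1 (0.11 mM or 0.165 mM) in 50 mM HEPES, 200 mM NaCl, pH 7.5, titrated with inhibitor from DMSO stock (20 mM or 50 mM). 1H-15N HSQC spectra recorded at 800 MHz, 298 K and 293 K. NDM-1:inhibitor mole ratios ran 1:0 to 1:15. Both di-Zn and apo (EDTA-stripped) forms were used; after the apo titrations, 2 equiv Zn2+ added.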

| MIC [2] [µg/mL] | IC50 [4] [µM] | SMILES | Kd [1] [µM] | IC50 [3] [µM] | Kd [5] [µM] |
| --- | --- | --- | --- | --- | --- |
| > 64 | – | CC(C)(C)/C(=N\Nc1ccccc1)C(=O)O | 438 | – | – |
| > 64 | – | C/C(=N\Nc1cccnc1)C(=O)O.Cl | > 1000 | – | – |
| – | – | O=C(O)[C@@H]1CS[C@H]2CS[C@H](CS)N21 | – | 23 | – |
| > 64 | 28.1 | CC/C(=N\Nc1cccc2ccccc12)C(=O)O | 449 | – | – |
| – | – | NCCN[C@H]1CC[C@H](CC(=O)N[C@H]2Cc3cccc(C(=O)O)c3OB2O)CC1 | – | 0.01 | – |
| 64 | 68.2 | CC/C(=N\Nc1cccc2cccnc12)C(=O)O.Cl | 275 | – | – |
| 32 | > 500 | CCC/C(=N\Nc1cccc2ccccc12)C(=O)O | > 1000 | – | – |
| – | – | O=C(O)CNC(=O)C(CS)Cc1ccccc1 (configuration not stated) [THIORPHAN] | – | 1.8 | – |
| – | – | N[C@@H](CN[C@@H](CN[C@@H](CC(=O)O)C(=O)O)C(=O)O)C(=O)O | – | 7 | – |
| > 64 | 389 | C/C(=N\Nc1cccc2ccccc12)C(=O)O | 255 | – | – |
| – | – | O=c1c2ccccc2[se]n1-c1ccccc1 [EBSELEN] | – | 0.38 | – |
| > 64 | 82.3 | CCC/C(=N\Nc1cccc2cccnc12)C(=O)O.Cl | 221 | – | – |
| > 64 | 124 | C/C(=N\Nc1cccc2cccnc12)C(=O)O.Cl | 219 to 290 | – | 620 |
| > 64 | – | CC/C(=N\Nc1ccccc1)C(=O)O | 191 | – | – |
| > 64 | – | C/C(=N\Nc1ccccc1)C(=O)O | 168 | – | – |
| – | – | NCc1ccc(C(=O)N[C@H]2Cc3cccc(C(=O)O)c3O[B-]2(O)O)cc1 | – | 0.029 | – |
| > 64 | – | CC(C)(C)/C(=N\Nc1cccnc1)C(=O)O.Cl | > 1000 | – | – |
| – | – | C[C@@H](O)[C@H]1C(=O)N2C(C(=O)O)=C(S[C@@H]3CN[C@H](C(=O)N(C)C)C3)[C@H](C)[C@H]12 [MEROPENEM] | 75 | – | – |
| > 64 | – | CCC/C(=N\Nc1cccnc1)C(=O)O.Cl | 703 | – | – |
| > 64 | – | CCC/C(=N\Nc1ccccc1)C(=O)O | 188 | – | – |
| > 64 | – | CC/C(=N\Nc1cccnc1)C(=O)O.Cl | > 1000 | – | – |
| > 64 | 94.6 | CC(C)(C)/C(=N\Nc1cccc2ccccc12)C(=O)O | 307 | – | – |
| 64 | > 500 | CC(C)(C)/C(=N\Nc1cccc2cccnc12)C(=O)O.Cl | 435 | – | – |
| – | 390 | C[C@H](CS)C(=O)N1CCC[C@H]1C(=O)O [CAPTOPRIL] | 12 to 14.1 | – | – |

| SMILES | MIC [2] [µg/mL] | IC50 [4] [µM] | Kd [1] [µM] | IC50 [3] [µM] | Kd [5] [µM] |
| --- | --- | --- | --- | --- | --- |
| O=C([O-])CN(CCN(CC(=O)[O-])CC(=O)O)CC(=O)O.[Na+].[Na+] [EDETATE DISODIUM ANHYDROUS] | – | 17.2 | > 1000 | – | – |

From ChEMBL document CHEMBL4622835, “A novel potent metal-binding NDM-1 inhibitor was identified by fragment virtual, SPR and NMR screening” (Bioorg Med Chem, 2020)
